STEP inh = blocks human striatal-enriched tyrosine phosphatase | AID 588621 | inhibition, % at 20 µM | actives 0.25% (n = 360,000) | recombinant STEP, OMFP fluorogenic substrate, fluorescence | P54829;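 active = inhibition at 20 µM, scaled per plate between control wells, above about 37%, limit read from the data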;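 note: 0% = DMSO with enzyme and substrate and 100% = substrate only without enzyme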
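Assay system: isolated STEP enzyme / Timing: 20 min at room temperature, dark / Doses: 20 µM, 1% DMSO / Technique: fluorescence intensity, excitation 480 nm, emission 540 nm / Reagent: fluorogenic phosphatase substrate OMFP at 25 µM final / Measure: percent inhibition scaled to no-enzyme and uninhibited-enzyme controls, plate-pattern corrected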
SUMO1-SIM PPI = SUMO1-SIM interaction modulation. SUMO1 binding to a labelled peptide, TR-FRET, 1 h. P63165. inhibition, % at 20 µM. AID 602429. actives 0.33% (n = 360,000); in the data active = inhibition above about 37%
DNMT1 inh = DNMT1 (human) enzyme inhibition | P26358 | DNMT1 molecular beacon, Hinp1I cleavage, fluorescence | inhibition (reported as % activation of signal), % at 10 µM | actives 0.83% (n = 360,000); in the data active = inhibition above about 50%
GRK2 inh = inhibitors of human GRK2 displacing RNA aptamer; P25098; bead flow cytometry, FAM-aptamer displacement from GRK2; inhibition of aptamer binding, % at 10 µM; actives 0.59% (n = 330,000); AID 488847;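 active = inhibition of aptamer binding above 40%, roughly 3 SD of noise, on plates passing a quality check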;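 note: median bead fluorescence of bound FAM aptamer so fluorescent compounds give negative values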
Target sequence (P25098 whole entry, looked up): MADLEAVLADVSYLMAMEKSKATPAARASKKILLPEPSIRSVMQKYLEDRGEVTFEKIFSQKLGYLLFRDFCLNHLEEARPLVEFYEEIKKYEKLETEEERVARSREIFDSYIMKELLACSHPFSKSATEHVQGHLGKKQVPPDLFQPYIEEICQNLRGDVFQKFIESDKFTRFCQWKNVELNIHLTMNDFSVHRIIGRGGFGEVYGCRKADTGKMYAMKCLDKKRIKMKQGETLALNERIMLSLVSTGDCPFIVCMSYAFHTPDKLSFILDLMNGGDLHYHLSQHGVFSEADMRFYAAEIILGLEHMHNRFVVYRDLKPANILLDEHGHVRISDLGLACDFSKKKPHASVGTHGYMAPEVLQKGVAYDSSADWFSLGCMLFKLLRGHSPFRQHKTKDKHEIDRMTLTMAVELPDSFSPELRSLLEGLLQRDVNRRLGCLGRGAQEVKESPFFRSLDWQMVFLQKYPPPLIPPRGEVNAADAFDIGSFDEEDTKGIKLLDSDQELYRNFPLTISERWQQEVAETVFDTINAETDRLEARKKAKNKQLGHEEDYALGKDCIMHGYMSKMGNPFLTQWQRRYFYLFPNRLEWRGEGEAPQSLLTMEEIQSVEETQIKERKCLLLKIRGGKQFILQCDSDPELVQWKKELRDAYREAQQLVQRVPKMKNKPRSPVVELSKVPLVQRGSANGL
LMPTP block = LMPTP (human) inhibition | recombinant LMPTP-A, OMFP fluorogenic substrate, fluorescence intensity | inhibition, % at 20 µM | AID 651560 | P24666 | actives 0.22% (n = 360,000);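 active = compounds that cut the enzyme signal by at least half of the control window in the single-dose screen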;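 note: plate controls were DMSO wells with enzyme plus substrate for no effect and substrate without enzyme for full effect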
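Test system – LMPTP-A enzyme · Amount – LMPTP-A at 0.625 nM final in the reaction · Buffer or medium – Bis-Tris pH 6.0, DTT, detergent · Reagent – OMFP 400 µM · Doses – single 20 µM dose · Schedule – reaction 50 min, room temperature, dark · Detection – fluorescence intensity of OMFP turnover product · Evaluation – percent inhibition versus substrate-only and uninhibited controls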
Scp-1 inhibitor = blocks human Scp-1 phosphatase activity; Q9GZU7; Recombinant Scp1, phosphopeptide, malachite green phosphate absorbance; inhibition, % at 20 µM; actives 0.88% (n = 340,000); AID 493091;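 active = inhibition above about 50% at 20 µM, limit read from the data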;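 note: plate controls were DMSO wells with enzyme for no effect and wells lacking enzyme for full effect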
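Material: truncated SCP-1 phosphatase (76-261aa) / Buffer or medium: 50 mM Tris acetate pH 5.5, 0.005% Tween-20, 10 mM MgCl2 / Compound dosing: one concentration, 20 µM, with 1.0% DMSO / Incubation: 45 min room-temperature reaction, 5 min colour, 30 min stabiliser / Detection: colorimetric free-phosphate detection, absorbance 630 nm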
* = called active by the depositor; x = not tested or not shown. Sampled rows, rich in hits. Any-hit rate of the full collection: about 2.2%.

SMILES	STEP inh	SUMO1-SIM PPI	DNMT1 inh	GRK2 inh	LMPTP block	Scp-1 inhibitor
CC(C)c1nc(SCC(=O)Nc2ccc(C(=O)O)cc2)c2c3c(sc2n1)CCCC3	0.7	32.3	0.5	2.0	52.6*	16.9
C=CCCC(=O)N1C[C@H]2CON(C)[C@H]2C[C@H]1c1ccc(-n2ccnc2)cc1	-0.5	0.3	0.2	x	-0.7	x
CCn1c(CNC(=O)COc2ccc(C(C)C)cc2)nnc1SCC(=O)Nc1ccc(F)cc1	-1.2	-3.5	0.5	5.0	0.2	-4.6
CCC(=O)c1cc2c(C)cc(=O)oc2c(C)c1OC(C)=O	0.9	1.5	8.5	83.0*	-1.2	-4.4
CCc1nc2c(OCCOc3ccc(F)cc3)cccn2c1N(C)C(=O)c1ccc(OC)cc1	-1.5	2.3	-1.4	x	-0.2	x
Cc1[nH]nc2c1C(c1ccc(-c3ccc(Cl)cc3)o1)C(C#N)=C(N)O2 (stereo unspecified)	-1.0	63.8*	-6.5	5.0	13.3	-7.3
Nc1ccc(CSc2ccc(Cl)cc2)c(Cl)c1	-0.5	2.0	-4.1	x	3.0	13.2
CCCCOc1ccc(C2C(C(=O)c3ccc(C)o3)=C(O)C(=O)N2Cc2ccco2)cc1 (stereo unspecified)	3.8	-2.1	7.1	8.0	51.4*	x
O=C1CCC/C1=c1\s/c(=C/c2cccnc2)c(=O)n1-c1ccccc1	1.2	-25.7	5.4	x	1.2	-2.7
CCN(CC)c1ccc(/C=N/NC(=O)Cc2nnc(NC(=O)Nc3ccccc3)s2)cc1	3.5	-2.8	50.2*	0.0	0.8	-3.2
NC(=O)C1CCN(C(=S)c2ccc(-c3ccc(Br)cc3)o2)CC1	95.2*	-6.6	-0.9	0.0	-1.1	-2.5
CN1C(=O)/C(=C/c2ccc(C(=O)Nc3ccc(O)cc3C(=O)O)cc2)SC1=S	97.5*	32.6	-5.1	1.0	18.8	46.9
Cc1cc(C)cc(C(O)c2ncc(-c3ccc(F)cc3)[nH]2)c1 (stereo unspecified)	-1.6	0.2	7.2	x	-0.8	x
COC(=O)c1c(NC2=NS(=O)(=O)c3ccccc32)sc2c1CCC(C(C)(C)C)C2 (stereo unspecified)	5.4	-5.2	2.7	x	-1.1	-0.7
N#C/C(=C\c1ccc([N+](=O)[O-])o1)C(=O)Nc1ccc(F)cc1	0.8	9.1	32.5	5.0	5.8	56.5*
COc1ccc2cc3c(N)nn(C(=O)c4ccc(F)cc4)c3nc2c1	21.3	9.1	6.4	0.0	-0.9	26.7
C/C=C\C(=O)Nc1cccc(C2=NOC3(C2)C[C@@H](C(N)=O)N(C(=O)C2(C)CC2)C3)c1 (stereo partly specified)	0.3	0.9	4.7	1.0	-2.0	-0.5
COc1ccccc1CNC(=O)Cc1ccc(Br)cc1	-0.5	3.5	5.8	0.0	-1.7	1.6
COc1ccc(C)cc1Nc1n[n+](-c2ccccc2)c(-c2ccc(N(C)C)cc2)s1	-1.3	-44.0	60.0*	0.0	6.1	13.6
C/C(=N\Nc1ccc(C(=O)O)cc1)c1ccc(Br)cc1	30.3	1.4	42.6	14.0	3.4	52.3*
CN(C)c1ccc(NC(=S)c2ccc3ccccc3n2)cc1	67.6*	-19.2	-4.8	4.0	7.2	-4.3
O=C(COC(=O)c1cc([N+](=O)[O-])ccc1N1CCOCC1)c1ccccc1Cl	-1.7	-25.5	0.9	57.0*	0.0	-11.6
Cn1ncc2c(NCc3cccc(C(F)(F)F)c3)c(C(=O)O)cnc21	x	x	x	55.0*	x	x
O=C(Nc1ccc(-c2nc3ccccc3s2)cc1)C1=COCCO1	-2.6	-5.3	2.3	48.0*	0.8	-5.3
COC1=C(Br)C(=O)c2ncccc2C1=O	8.9	48.5*	91.4*	x	11.9	2.2
SMILES	STEP inh	SUMO1-SIM PPI	DNMT1 inh	GRK2 inh	LMPTP block	Scp-1 inhibitor
Cc1ccccc1NC(=O)CCN1CCN(Cc2ccccc2)CC1	-3.7	-0.7	-2.2	1.0	-2.2	-2.2
NNC(=O)c1cc(-c2cccs2)nc2ccccc12	-0.3	-15.5	-5.8	2.0	3.3	-5.6
CCCCN(C=O)c1c(CC)nc2ccc(C(=O)N3CCCCC3)cn12	2.8	-2.2	-3.4	x	-0.7	x
Cc1nn(CCCC(=O)NCCCN2CCN(C)CC2)c(=O)c2c1sc1ccccc12	-1.5	-10.6	-2.7	0.0	-6.8	-8.0
CCOC(=O)c1c(NC(=O)c2ccco2)n(C2CCCCC2)c2nc3ccccc3nc12	1.0	39.7*	39.3	4.0	6.0	-2.6
O=C(N/N=C1\C(=O)c2cccc3cccc1c23)c1ccc(O)cc1	10.1	41.3*	44.1	0.0	16.9	23.9
O=C(ONc1ccc(N=NC(=O)c2ccccc2O)cc1)c1ccccc1	-1.1	-17.6	4.2	2.0	21.6	90.7*
COc1ccc(-c2c(C(=O)c3ccccc3)[nH]c(N)c2C(=O)NCc2ccccc2)cc1OC	x	-10.6	x	x	1.0	x
O=C(Nc1ccccn1)c1onc2c1CCCC2	-0.7	-1.5	4.0	4.0	1.0	50.4*
CCC(=O)Nc1c(C#N)c2nc3ccccc3nc2n1-c1ccccc1C	2.3	-16.7	-19.6	2.0	0.2	-5.0
Cc1cccc(NCc2ccc(N(C)C)cc2)n1	-1.8	-1.2	60.4*	11.0	-0.4	-5.0
CC(C)(C)c1ccc(C(=O)N2CCC2(C)C(=O)Nc2ccc3nc[nH]c3c2)cc1 (stereo unspecified)	-1.3	4.3	-2.8	x	-1.0	x
COCc1cc(C)nc(N/N=C/c2ccc(-c3ccc(C(=O)O)c(Cl)c3)o2)c1C#N	x	x	x	16.0	x	x
CCOC(=O)c1c2c(n(C)c1C)C(=O)C(=O)c1ccc(Br)cc1-2	1.8	22.0	88.5*	0.0	2.9	-4.3
CN(C)NC1=CC(=[N+]2CCCC2)CC(C)(C)C1	-0.8	-2.0	1.6	0.0	-0.9	-3.0
CCOC(=O)N1CCN(CC(O)c2c[nH]c3ccc(OC)cc23)CC1 (stereo unspecified)	0.9	-5.1	-0.4	3.0	0.3	-4.5
COc1ccc(CNC(=O)c2noc3c2CCCCC3)cc1	-3.5	4.2	1.5	0.0	-1.1	-10.7
Cc1nc(NC(=O)c2ccccc2)sc1-c1csc(Nc2ccc(C(=O)O)cc2)n1	0.7	91.8*	-6.3	x	42.8	80.5*
O=Cc1ccnc(-c2ccc(OC(=O)c3ccco3)cc2)n1	3.3	55.7*	-7.7	2.0	0.6	-8.6
CC(=O)Nc1cc(-c2ccccc2N(C)C)cn2c(-c3cccc(C(F)(F)F)c3)cnc12	-33.2	-10.1	60.9*	x	-0.8	x
CC(CCC(C)C(C)(C)C)[C@@H]1CC[C@H]2C3C[C@H](OS(O)(=S)=S)[C@H]4C[C@H](OS(O)(=S)=S)[C@@H](OS(O)(=S)=S)C[C@]4(C)[C@H]3CC[C@]12C (stereo partly specified) (tested in a mixture with another compound)	31.2	45.2*	-167.5	3.0	81.2*	24.7

Screening results deposited in PubChem by several laboratories.
